Measured values reported in PMC6008213 (Biochemistry, 2018).
Residue numbers refer to the chain shown, from its start.

How the values were obtained:
TG2 = conditions: reported value; cited from earlier work
human TG2 [1] = molecular target: T1, human TG2 (Homo sapiens, UniProt P21980); assay: TG2 deamidation activity assay; format: biochemical; conditions: for kinh/Ki (bimolecular rate constant for TG2 oxidation): deamidation activity assay, 50 mM Tris, 1 mM EDTA, TG2 10 μM
T1 sequence (P21980 1-687): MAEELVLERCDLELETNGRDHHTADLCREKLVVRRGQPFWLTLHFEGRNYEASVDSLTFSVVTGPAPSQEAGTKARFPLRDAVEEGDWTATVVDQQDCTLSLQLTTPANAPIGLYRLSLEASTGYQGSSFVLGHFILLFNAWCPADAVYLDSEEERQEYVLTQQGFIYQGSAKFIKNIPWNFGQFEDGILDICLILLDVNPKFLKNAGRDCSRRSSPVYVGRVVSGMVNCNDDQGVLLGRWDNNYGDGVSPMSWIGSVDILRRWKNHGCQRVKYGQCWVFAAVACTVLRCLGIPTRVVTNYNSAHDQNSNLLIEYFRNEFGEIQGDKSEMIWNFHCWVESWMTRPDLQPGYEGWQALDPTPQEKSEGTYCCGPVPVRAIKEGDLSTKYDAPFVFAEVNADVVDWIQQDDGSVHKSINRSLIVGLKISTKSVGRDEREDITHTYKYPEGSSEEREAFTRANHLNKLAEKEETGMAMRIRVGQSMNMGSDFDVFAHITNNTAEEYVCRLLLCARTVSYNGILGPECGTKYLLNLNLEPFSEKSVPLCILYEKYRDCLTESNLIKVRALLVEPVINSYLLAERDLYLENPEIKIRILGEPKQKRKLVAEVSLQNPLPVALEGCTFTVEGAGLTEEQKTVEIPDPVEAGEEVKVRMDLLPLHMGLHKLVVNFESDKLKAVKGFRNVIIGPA
How it was run: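 Human TG2 was expressed in and purified from E. coli and held at 10 μM in 50 mM Tris, 1 mM EDTA, pH 7.6, 22 °C, with disulfide oxidant. Aliquots taken at 2.5–120 min were diluted 10-fold into assay buffer. Deamidation activity was read relative to oxidant-free enzyme, in three technical replicates. Single-exponential fits gave k′. kinh/Ki came from the slope of k′ versus [I0], and Ki from fitting k′ versus [I0].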

human TG2 [2] = molecular target: T1, human TG2; assay: TG2 transamidation activity assay; format: biochemical
How it was run: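 Transamidation was measured with TG2 immobilized on fibronectin, in 50 mM Tris, 1 mM EDTA, pH 7.6, 22 °C. After timed exposure to oxidant, activity was read relative to untreated enzyme. Single-exponential fits gave k′. Ki and kinh/Ki came from the dependence of k′ on inhibitor concentration.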

[3] = molecular target: T2, C230S mutant of human TG2 (Homo sapiens, UniProt P21980, C230S); assay: Deamidation activity of the C230S mutant of TG2 after cystamine treatment; format: biochemical; conditions: 10-fold molar excess of cystamine, 30 min; pH 7.6, 22 °C
T2 sequence (P21980 1-687 C230S): T1 sequence (P21980 1-687) with C230S

Ki (human TG2 [1])	inactivation of WT TG2 (deamidation activity) (human TG2 [1]; 10-fold molar excess of cystamine, 30 min, pH 7.6, 22 °C)	kinh/Ki (bimolecular rate constant for TG2 oxidation) (human TG2 [1]; pH 7.6, 22 °C)	Ki (human TG2 [2])	kinh/Ki (bimolecular rate constant for TG2 oxidation) (human TG2 [2]; transamidation activity assay, 50 mM Tris, 1 mM EDTA, pH 7.6, 22 °C (disulfiram: TG2 50 nM, disulfiram 10 μM, 2.5% DMSO))	retained deamidation activity of C230S mutant [3]	SMILES	kinh/Ki (TG2)
–	–	–	–	–	–	O=C(NC[C@@H]1CC(Br)=NO1)[C@@H]1CCCN1C(=O)OCc1cnc2ccccc2c1 [ERW1041E]	267 M⁻¹ s⁻¹
> 600 µM	completely inactivated	20 M⁻¹ s⁻¹	> 100 µM	28.3 M⁻¹ s⁻¹	> 85%	NCCSSCCN [cystamine]	–
–	–	4.83 M⁻¹ s⁻¹	–	–	–	N[C@@H](CSSC[C@H](N)C(=O)O)C(=O)O [cystine]	–
